Measurements taken from ChEMBL document CHEMBL1126152, “Fluoronaphthyridines as antibacterial agents. 4. Synthesis and structure-activity relationships of 5-substituted-6-fluoro-7-(cycloalkylamino)-1,4-dihydro-4-oxo-1,8- naphthyridine-3-carboxylic acids” (J Med Chem, 1992).
Values after ≈ are worked out from the molar mass of the structure shown.

Experiments:
Staphylococcus = experiment: Compound was tested for […] against Staphylococcus aureus A 15090 after oral administration of drug in value in the parenthesis indicates 95% confidence limits; format: functional; details: read-out: PD50
Procedure, shortened: (§1)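 Mouse protection test against systemic infection. Compound was dissolved in sterile water and given orally to female OF1-strain Swiss mice weighing 18–25 g, with five mice per group.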

Mus musculus = organism: Mus musculus; details: in vivo
in vivo [1] = details: mouse, plasma, T1/2
Klebsiella pneumoniae = experiment: In vitro for antibacterial activity against Klebsiella pneumoniae; format: functional
Procedure, shortened: (§2)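 MIC by serial 2-fold broth dilution in nutrient broth with an inoculum of 10^6 CFU/mL. Compound range was 0.0005–250 μg/mL. Plates were incubated 18 h at 37 °C. MIC was taken as the lowest concentration preventing visible growth.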

Pseudomonas aeruginosa [2] = experiment: Compound was tested for […] against Pseudomonas aeruginosa A 9843 after oral administration of drug in mice, value in the parenthesis indicates 95% confidence limits; format: functional; details: read-out: PD50; procedure, shortened: as §1
Staphylococcus aureus [3] = experiment: Antibacterial activity against Staphylococcus aureus; format: functional
Morganella morganii = experiment: In vitro for antibacterial activity against Morganella morganii; format: functional; procedure, shortened: as §2
Pseudomonas aeruginosa [4] = experiment: In vitro for antibacterial activity against Pseudomonas aeruginosa; format: functional; procedure, shortened: as §2
Escherichia coli [5] = experiment: In vitro for antibacterial activity against Escherichia coli; format: functional; procedure, shortened: as §2
Bacteroides fragilis = experiment: In vitro for antibacterial activity against […].; format: functional; procedure, shortened: as §2
[6] = % dose recovered in mouse urine; details: % recovery
Enterobacter cloacae = experiment: In vitro for antibacterial activity against Enterobacter cloacae; format: functional
Serratia marcescens = experiment: In vitro for antibacterial activity against Serratia marcescens; format: functional; procedure, shortened: as §2
in vivo [7] = details: mouse, plasma
Enterococcus faecalis = experiment: In vitro for antibacterial activity against Enterococcus faecalis; format: functional; procedure, shortened: as §2
Streptococcus pneumoniae [8] = experiment: Antibacterial activity against Streptococcus pneumoniae; format: functional
Proteus mirabilis = experiment: In vitro for antibacterial activity against Proteus mirabilis; format: functional; procedure, shortened: as §2
[9] = Lethal dose was determined in OF1-strain female Swiss mice after intra venous administration of the drug; details: mouse, in vivo, iv
Streptococcus pneumoniae [10] = experiment: animal or person; format: functional; details: in Mus musculus, po, read-out: PD50
[11] = Solubility was measured at PH - 7.2 buffer
Pseudomonas aeruginosa [12] = experiment: Compound was tested for […] against Pseudomonas aeruginosa A 9843 after oral administration of drug in mice,; format: functional; details: read-out: PD50; procedure, shortened: as §1
[13] = Lethal dose was determined in OF1-strain female Swiss mice after oral administration of the drug; details: mouse, in vivo
[14] = Partition coefficient (logD); details: octanol/water
Staphylococcus aureus [15] = experiment: animal or person; format: functional; details: in Mus musculus, po, read-out: PD50
Escherichia coli [16] = experiment: Compound was tested for […] against Escherichia coli A 15119 after oral administration of drug in mice; format: functional; details: read-out: PD50; procedure, shortened: as §1

## Cc1c(F)c(N2CC3CC2CN3)nc2c1c(=O)c(C(=O)O)cn2C(C)(C)C (stereo unspecified)
Staphylococcus
  ED50: 12.5 mg/kg
Mus musculus
  AUC: 74000 ng·h/mL
In vivo [1]
  half-life: 3.1 h
Klebsiella pneumoniae
  MIC: 0.06 µg/mL (≈ 0.16 µM)
Pseudomonas aeruginosa [2]
  ED50: 4.1 mg/kg
Staphylococcus aureus [3]
  MIC: 0.02 µg/mL (≈ 0.0534 µM)
Morganella morganii
  MIC: 0.13 µg/mL (≈ 0.347 µM)
Pseudomonas aeruginosa [4]
  MIC: 2 µg/mL (≈ 5.34 µM)
Escherichia coli [5]
  MIC: 0.03 µg/mL (≈ 0.0801 µM)
Bacteroides fragilis
  MIC: 32 µg/mL (≈ 85.5 µM)
[6]
  dose excreted: 12%
Enterobacter cloacae
  MIC: 0.13 µg/mL (≈ 0.347 µM)
Serratia marcescens
  MIC: 0.13 µg/mL (≈ 0.347 µM)
In vivo [7]
  Cmax: 22000 ng/mL
Enterococcus faecalis
  MIC: 0.5 µg/mL (≈ 1.34 µM)
Streptococcus pneumoniae [8]
  MIC: 0.25 µg/mL (≈ 0.668 µM)
Proteus mirabilis
  MIC: 0.25 µg/mL (≈ 0.668 µM)

## Cc1c(F)c(N2CC[C@H](N)C2)nc2c1c(=O)c(C(=O)O)cn2C1CC1
[9]
  LD50: 56 mg/kg
Klebsiella pneumoniae
  MIC: 0.004 µg/mL (≈ 0.0115 µM)
Staphylococcus aureus [3]
  MIC: 0.004 µg/mL (≈ 0.0115 µM)
Morganella morganii
  MIC: 0.016 µg/mL (≈ 0.0462 µM)
Pseudomonas aeruginosa [4]
  MIC: 0.25 µg/mL (≈ 0.722 µM)
Streptococcus pneumoniae [10]
  ED50: 19 mg/kg
Escherichia coli [5]
  MIC: 0.002 µg/mL (≈ 0.00577 µM)
Bacteroides fragilis
  MIC: 0.25 µg/mL (≈ 0.722 µM)
Enterobacter cloacae
  MIC: 0.002 µg/mL (≈ 0.00577 µM)
Serratia marcescens
  MIC: 0.004 µg/mL (≈ 0.0115 µM)
[11]
  solubility: 70 µg/mL (≈ 202 µM)
Pseudomonas aeruginosa [12]
  ED50: 2.8 mg/kg
[13]
  LD50: 2500 mg/kg
Enterococcus faecalis
  MIC: 0.13 µg/mL (≈ 0.375 µM)
[14]
  logD: 0.78
Staphylococcus aureus [15]
  ED50: 5.5 mg/kg
Streptococcus pneumoniae [8]
  MIC: 0.13 µg/mL (≈ 0.375 µM)
Escherichia coli [16]
  ED50: 1.8 mg/kg
Proteus mirabilis
  MIC: 0.008 µg/mL (≈ 0.0231 µM)
